# Results published in PMC10043961 (Biomedicine & Pharmacotherapy, 2023).
# Values joined by “and” are separate entries in the source; they are usually repeats but may differ in a detail not shown here. Equal values may be shown once. “Also recorded” adds a separate entry of the source. Read-outs that look alike come from different tables or passages of the source.
# Key:
# SARS-CoV-2 [1] = test: microbe, parasite or virus in culture; type: cell-based; conditions: Severe acute respiratory syndrome coronavirus 2, Vero
# [2] = tested on: ecto-5′-nucleotidase (NT5E) or (CD73); test: Western blot of NT5E; type: cell-based
# Summary of the method: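 Vehicle- and test compound-treated cells were lysed in RIPA buffer with protease inhibitors, and protein was measured by BCA in triplicate. Lysates were separated by SDS-PAGE and transferred to nitrocellulose. Membranes were blocked in 5% skim milk/TBS and probed with anti-NT5E/CD73 primary antibody.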
# [3] = tested on: purine synthesis pathway in Vero E6 cells; test: Metabolomic analysis of Vero E6 cells, purine synthesis pathway; type: cell-based; conditions: Vero E6, 1 and 5 µM
# Summary of the method: (§1)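 Vero E6 cells at 80% confluence were treated for 24 h with test compound (1, 5 or 10 µM) in regular culture medium, with DMSO as vehicle. Cells were washed with ice-cold PBS and scraped into ice-cold 80% methanol for LC-MS metabolomics. Metabolites were matched to an in-house database (10 ppm mass, 0.5 min retention time tolerance), and peak integration was manually curated.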
# [4] = data from DrugBank ref 49; cited from earlier work
# [5] = tested on: SARS-CoV-2 double-stranded RNA; type: cell-based
# Vero E6 cells [6] = conditions: for Drug-induced toxicity, LDH release (in words): Vero E6, 24 h; for Effect on cellular ATP levels (in words): Vero E6, Cell Titer Glo
# [7] = tested on: SARS-CoV-2 double-stranded RNA; type: cell-based; remark: listed apart in the source
# [8] = tested on: SARS-CoV-2 (USA-WA1/2020); test: microbe, parasite or virus in culture; type: cell-based; conditions: for EC50: Severe acute respiratory syndrome coronavirus 2, Huh7.5, read-out: EC50(µM) (R^2); for IC50: Severe acute respiratory syndrome coronavirus 2, Huh7.5, read-out: IC50, inhibitory viral replication concentration at 50%
# Vero E6 cells [9] = conditions: Vero E6, 1–10 µM, 24 h
# [10] = tested on: SARS-CoV-2 viral clearance; conditions: patients hospitalized with COVID-19 ref 62; cited from earlier work
# in vitro = conditions: human
# [11] = tested on: SARS-CoV-2 (USA-WA1/2020); type: cell-based
# SARS-CoV-2 Mpro [12] = biological target: T1, SARS-CoV-2 Mpro (Severe acute respiratory syndrome coronavirus 2, UniProt P0DTD1); test: biochemical; conditions: for IC50: IC50 against Mpro activity
# [13] = tested on: pyrimidine synthesis (DHODH) in Vero E6 cells; test: Metabolomic analysis of Vero E6 cells, de novo pyrimidine synthesis; type: cell-based; conditions: 24 h; for Pyrimidine synthesis, UMP levels (in words): Vero E6, 10 µM
# Summary of the method: as §1
# [14] = Mouse pharmacokinetics: plasma and epithelial lining fluid; type: in vivo, mice
# Summary of the method: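 Female 6-week-old CD1 mice were dosed PO once daily for 7 days. […] Plasma and BAL were assayed by LC-MS/MS against spiked standard curves. ELF levels came from urea normalization (VELF = VBAL × UreaBAL/Ureaplasma). Free drug was calculated as total × fraction unbound from rapid equilibrium dialysis.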
# SARS-CoV-2 [15] = type: cell-based
# [16] = cited from earlier work
# SARS-CoV-2 Mpro [17] = biological target: T1, SARS-CoV-2 Mpro; type: binding
# [18] = read-out: Inhibition of Mpro activity
# [19] = mice, 10 mg/kg PO daily for 7 days, 10 mg/kg
structure (smiles),measurement,setting,value
O=C1C(O)=C([C@H]2CC[C@H](c3ccc(Cl)cc3)CC2)C(=O)c2ccccc21 [Atovaquone],IC50,SARS-CoV-2 [1],0.02 µM
same,"NT5E protein expression, quantification (in words)",[2]; 5 µM,significant decrease
same,NT5E expression (in words),[2]; atovaquone treated cells,significantly downregulated
same,"Free guanosine, inosine and adenosine levels (in words)",[3],"downregulation of adenosine, guanosine, and inosine levels"
same,"Free guanosine, inosine and adenosine levels (in words)",[3]; listed as atovaquone,significant depletion
same,Protein bound,[4],> 99.9%
same,dsRNA staining compared to DMSO-treated control cells,[5],striking reduction in dsRNA staining
same,"Drug-induced toxicity, LDH release (in words)",Vero E6 cells [6],did not elicit substantial LDH release
same,dsRNA staining compared to DMSO-treated control cells,[7],striking reduction in dsRNA staining
same,EC50,[8],6.2 µM
same,IC50,[8],6.8 µM
same,"Phospholipidosis, NBD-PE (in words)",Vero E6 cells [9],did not show phospholipidosis
same,primary endpoint: effect on SARS-CoV-2 viral clearance compared with placebo,[10],did not meet the primary endpoint
same,CC50,in vitro,> 100 µM
same,Antiviral effect on SARS-CoV-2 replication (in words),[11],dose-dependent inhibition
same,inhibition at 50 µM,SARS-CoV-2 Mpro [12]; read-out: Inhibitory effect on Mpro activity,~35%
same,"Pyrimidine synthesis, UMP levels versus orotate and dihydroorotate (in words)","[13]; Vero E6, 1 µM and 5 µM",does not inhibit pyrimidine synthesis
same,"Pyrimidine synthesis, UMP levels (in words)",[13],significant depletion in UMP levels
same,"Pyrimidine synthesis, UMP levels (in words)",[13]; listed as atovaquone,significant inhibition in pyrimidine synthesis
same,Cmax in mice compared to BID dosing in HIV infected volunteers,[14]; mice 20 mg/kg PO daily for 7 days versus human values of ref 57,2–5 fold
same,peak total plasma concentration,"[14]; mice, 20 mg/kg PO daily for 7 days",100 µg/mL
same,peak free epithelial lining fluid (ELF) concentration,"[14]; mice, 20 mg/kg PO daily for 7 days, urea normalized, 20 mg/kg",70 nM
same,peak free plasma level,"[14]; mice, 20 mg/kg PO daily for 7 days, 20 mg/kg",~44 nM
same,half-life,"[14]; mouse, in vivo",18 to 38 h
same,Viral replication in the presence of uridine (in words),SARS-CoV-2 [15],significant inhibition for viral replication regardless the uridine concentration
same,serum levels,[16],> 40 µM
COc1ccccc1Oc1c(NS(=O)(=O)c2ccc(C(C)(C)C)cc2)nc(-c2ncccn2)nc1OCCO [Bosentan],"Drug-induced toxicity, LDH release (in words)",Vero E6 cells [6],minimal impact
same,Effect on cellular ATP levels (in words),Vero E6 cells [6],minimal impact
same,Antiviral effect on SARS-CoV-2 replication (in words),[11],modest dose-dependent antiviral effects
COc1cccc2c1C(=O)c1c(O)c3c(c(O)c1C2=O)C[C@@](O)(C(C)=O)C[C@@H]3O[C@H]1C[C@H](N)[C@H](O)[C@H](C)O1 [Daunorubicin],"Drug-induced toxicity, LDH release (in words)",Vero E6 cells [6],toxic to cells at high doses
same,Antiviral effect on SARS-CoV-2 replication (in words),[11],dose-dependent inhibition
CCCCc1oc2ccc(NS(C)(=O)=O)cc2c1C(=O)c1ccc(OCCCN(CCCC)CCCC)cc1 [Dronedarone],"Drug-induced toxicity, LDH release (in words)",Vero E6 cells [6],particularly toxic at IC50 concentrations
same,EC50,[8],0.38 µM
same,IC50,[8],0.38 µM
same,CC50,in vitro,20.2 µM
same,Antiviral effect on SARS-CoV-2 replication (in words),[11],dose-dependent inhibition
same,Inhibition of Mpro activity (in words),SARS-CoV-2 Mpro [12],significant inhibition
same,IC50,SARS-CoV-2 Mpro [12],18 µM
same,inhibition at 50 µM,SARS-CoV-2 Mpro [12]; [18],50%
CCN(CC)C(=O)/C(C#N)=C/c1cc(O)c(O)c([N+](=O)[O-])c1 [Entacapone],Mpro covalently modified,SARS-CoV-2 Mpro [17],15–20%
same,Antiviral effect on SARS-CoV-2 replication (in words),[11],did not elicit a reproducible antiviral effect
same,Inhibition of Mpro activity (in words),SARS-CoV-2 Mpro [12],significant inhibition
same,IC50,SARS-CoV-2 Mpro [12],9 µM and 9.04 µM
same,inhibition at 50 µM,SARS-CoV-2 Mpro [12]; [18],50%
COC(=O)Nc1nc2ccc(C(=O)c3ccccc3)cc2[nH]1 [Mebendazole],"Drug-induced toxicity, LDH release (in words)",Vero E6 cells [6],absence of overt toxicity
same,Antiviral activity in Huh7.5 cells (in words),[8],lacks strong inhibitory activity; also recorded: less effective
same,CC50,in vitro,> 100 µM
same,Antiviral effect on SARS-CoV-2 replication (in words),[11],dose-dependent inhibition
same,Inhibition of Mpro activity (in words),SARS-CoV-2 Mpro [12],significant inhibition
same,IC50,SARS-CoV-2 Mpro [12],19 µM and 19.9 µM
same,time of maximum total plasma concentration after the last dose,"[14]; mice, 10 mg/kg PO daily for 7 days",≤ 90 min
same,maximum total plasma concentration,[14]; [19],697.67 ng/mL and 2.36 µM
same,peak free drug level in ELF,[14]; [19],~550 ng/mL and ~1.8 µM
same,peak plasma levels of patients,[16]; patients receiving 10 mg/kg every 6 h (total 40 mg/kg/day) ref 60,0.3 to 1.69 µM
O=C1c2c(O)ccc(O)c2C(=O)c2c(NCCNCCO)ccc(NCCNCCO)c21 [Mitoxantrone],"Drug-induced toxicity, LDH release (in words)",Vero E6 cells [6],did not elicit substantial LDH release
same,Antiviral effect on SARS-CoV-2 replication (in words),[11],dose-dependent inhibition
C[C@@H]1O[C@@H](O[C@H]2C[C@@H](O)[C@]3(CO)[C@H]4[C@H](O)C[C@]5(C)[C@@H](C6=CC(=O)OC6)CC[C@]5(O)[C@@H]4CC[C@]3(O)C2)[C@H](O)[C@H](O)[C@H]1O [Ouabain],"Drug-induced toxicity, LDH release (in words)",Vero E6 cells [6],absence of overt toxicity
same,EC50,[8],0.07 µM
same,IC50,[8],0.075 µM
same,CC50,in vitro,> 100 µM
same,Antiviral effect on SARS-CoV-2 replication (in words),[11],dose-dependent inhibition
same,IC50 against SARS-CoV-2 (in words),[11],low nanomolar range
C=C[C@H]1C[N@@]2CC[C@H]1C[C@@H]2[C@@H](O)c1ccnc2ccc(OC)cc12 [Quinidine],"Drug-induced toxicity, LDH release (in words)",Vero E6 cells [6],minimal impact
same,Effect on cellular ATP levels (in words),Vero E6 cells [6],minimal impact
same,Antiviral effect on SARS-CoV-2 replication (in words),[11],modest dose-dependent antiviral effects
COc1cccc(-c2ccc(NC(=O)C3=C(C(=O)O)CCC3)c(F)c2)c1 [vidofludimus],Viral replication in the presence of uridine (in words),SARS-CoV-2 [15],inhibitory activity was reversed with addition of uridine; also recorded: activity changed based on the uridine addition
